Columns and labels:
Type in all cases: functional
UACC-62 = experiment: Cytotoxicity against human UACC62 cells by sulforhodamine B assay
How it was run: (§1)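 Growth of the human tumor cell line was read colorimetrically with sulforhodamine B, following the NCI standard protocol, with doxorubicin as positive control. Compounds were tested at four concentrations in 10-fold dilutions (0.25 to 250). Dose-response curves gave GI50 (the concentration for 50% growth inhibition), TGI (total growth inhibition) and LC50 (50% cell death).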

MCF7 = experiment: Cytotoxicity against human MCF7 cells by sulforhodamine B assay; conditions: for CC50: read-out: LC50 (the source's name); how it was run: as §1
[1] = Cytotoxicity against human NCI/ADR cells by sulforhodamine B assay; conditions: NCI/ADR-RES; for CC50: read-out: LC50 (the source's name); how it was run: as §1
NCI-H460 = experiment: Cytotoxicity against human NCI-H460 cells by sulforhodamine B assay; conditions: for CC50: read-out: LC50 (the source's name); how it was run: as §1
[2] = Cytotoxicity against human PCO3 cells by sulforhodamine B assay; conditions: for CC50: read-out: LC50 (the source's name); how it was run: as §1
OVCAR-3 = experiment: Cytotoxicity against human OVCAR-3 cells by sulforhodamine B assay; conditions: for CC50: read-out: LC50 (the source's name); how it was run: as §1
HT-29 = experiment: Cytotoxicity against human HT-29 cells by sulforhodamine B assay; conditions: for CC50: read-out: LC50 (the source's name); how it was run: as §1
K562 = experiment: Cytotoxicity against human K562 cells by sulforhodamine B assay; conditions: for CC50: read-out: LC50 (the source's name); how it was run: as §1

| SMILES | GI50 (UACC-62) [µM] | LC50 (50% cell kill) (UACC-62) [µM] | TGI (UACC-62) [µM] | GI50 (MCF7) [µM] | TGI (MCF7) [µM] | CC50 (MCF7) [µM] | CC50 [1] [µM] | GI50 (NCI-H460) [µM] | TGI (NCI-H460) [µM] | CC50 (NCI-H460) [µM] | GI50 [2] [µM] | TGI [2] [µM] | CC50 [2] [µM] | GI50 (OVCAR-3) [µM] | TGI (OVCAR-3) [µM] | CC50 (OVCAR-3) [µM] | GI50 (HT-29) [µM] | TGI (HT-29) [µM] | CC50 (HT-29) [µM] | GI50 (K562) [µM] | other results |
| --- | --- | --- | --- | --- | --- | --- | --- | --- | --- | --- | --- | --- | --- | --- | --- | --- | --- | --- | --- | --- | --- |
| CC1=CC[C@@H]([C@@](C)(O)CCCC(C)(C)NC(=S)N/N=C\c2ccc(N(C)C)cc2)CC1 | > 100 | > 100 | > 100 | 14 | > 100 | > 100 | > 100 | 19.6 | > 100 | > 100 | 13.7 | > 100 | > 100 | 3.6 | > 100 | > 100 | 27.7 | > 100 | > 100 | 0.08 | GI50 [1]: 25.2 µM; TGI [1]: > 100 µM; TGI (K562): 42 µM; CC50 (K562): > 100 µM |
| CC1=CC[C@@H]([C@@](C)(O)CCCC(C)(C)NC(=S)N/N=C\c2ccccc2[N+](=O)[O-])CC1 | 6.05 | 49.3 | 16.6 | 18.6 | > 100 | > 100 | > 100 | 20.6 | > 100 | > 100 | 39.9 | > 100 | > 100 | 7.39 | 16.2 | 41.9 | 6.94 | 16.8 | 44.4 | 0.19 | GI50 [1]: 20.4 µM; TGI [1]: > 100 µM; TGI (K562): 7.84 µM; CC50 (K562): > 100 µM |
| CC1=CC[C@@H]([C@@](C)(O)CCCC(C)(C)NC(=S)N/N=C\c2ccc(O)cc2)CC1 | 8.87 | 55.6 | 40.1 | 6.23 | 21.2 | 56.4 | > 100 | 1.46 | 20.7 | > 100 | 6.23 | 13.9 | 50.1 | 6.23 | 17.4 | 54.4 | 8.15 | 31.5 | 58.5 | 0.6 | TGI (K562): 31.1 µM; CC50 (K562): > 100 µM |
| CC1=CC[C@@H]([C@@](C)(O)CCCC(C)(C)NC(=S)NN=C(c2ccccc2)c2ccccc2)CC1 | > 100 | > 100 | > 100 | 36.7 | > 100 | > 100 | > 100 | 13.5 | > 100 | > 100 | > 100 | > 100 | > 100 | > 100 | > 100 | > 100 | > 100 | > 100 | > 100 | 1.94 | GI50 [1]: 3.31 µM; TGI [1]: > 100 µM; TGI (K562): 4.19 µM; CC50 (K562): 10.3 µM |
| CC1=CC[C@@H]([C@@](C)(O)CCCC(C)(C)NC(=S)N/N=C\c2cccc([N+](=O)[O-])c2)CC1 | 7.84 | 49.3 | 24.7 | 6.72 | 18.3 | 47.3 | > 100 | 8.29 | 68.6 | > 100 | 5.6 | 20.7 | 52.5 | 8.51 | 40.8 | > 100 | 14.1 | 57.1 | > 100 | 0.02 | GI50 [1]: 6.72 µM; TGI [1]: 38 µM; TGI (K562): 0.56 µM; CC50 (K562): 12.6 µM |
| CC1=CC[C@@H]([C@@](C)(O)CCCC(C)(C)NC(=S)N/N=C\c2ccc(Cl)cc2)CC1 | 7.35 | 40.6 | 13.8 | 6.89 | 15.8 | 44.3 | > 100 | 8.72 | > 100 | > 100 | 7.58 | 22.7 | 48.5 | 6.66 | 12.8 | 40.6 | 7.35 | 22.6 | 47.3 | 0.04 | GI50 [1]: 7.58 µM; TGI [1]: 36.4 µM; TGI (K562): 0.73 µM; CC50 (K562): 10.3 µM |
| CC1=CC[C@@H]([C@@](C)(O)CCCC(C)(C)NC(=S)N/N=C\c2cccc(Cl)c2)CC1 | 7.81 | 42.7 | 18.1 | 7.35 | 19.5 | 45.9 | > 100 | 44.3 | > 100 | > 100 | 11.2 | 37.8 | 57 | 8.27 | 26.5 | 48 | 6.89 | 16.5 | 45.9 | 0.03 | GI50 [1]: 7.35 µM; TGI [1]: 31.9 µM; TGI (K562): 1.06 µM; CC50 (K562): 56.3 µM |
| CC1=CC[C@@H]([C@@](C)(O)CCCC(C)(C)NC(=S)N/N=C\c2ccccc2Cl)CC1 | 53.3 | > 100 | > 100 | 31.2 | > 100 | > 100 | > 100 | 24.6 | > 100 | > 100 | 18.8 | > 100 | > 100 | 42 | > 100 | > 100 | 23.7 | > 100 | > 100 | 0.15 | GI50 [1]: > 100 µM; TGI [1]: > 100 µM; TGI (K562): 4.11 µM; CC50 (K562): 8.5 µM |
| CC1=CC[C@@H]([C@@](C)(O)CCCC(C)(C)NC(=S)N/N=C\c2ccc(C)cc2)CC1 | 11.6 | 52.3 | 39 | 7.23 | > 100 | > 100 | > 100 | 10.1 | > 100 | > 100 | 6.75 | 45.7 | > 100 | 6.02 | 11.8 | 45.3 | 10.4 | 80.4 | > 100 | 0.14 | GI50 [1]: 6.51 µM; TGI [1]: 30.5 µM; TGI (K562): 7.95 µM; CC50 (K562): > 100 µM |
| CC1=CC[C@@H]([C@@](C)(O)CCCC(C)(C)NC(=S)N/N=C\c2ccc([N+](=O)[O-])cc2)CC1 | 20.8 | > 100 | 62.2 | 17.7 | > 100 | > 100 | > 100 | 10.1 | > 100 | > 100 | 18.1 | > 100 | > 100 | 13.4 | 88.6 | > 100 | 12.3 | 62.8 | > 100 | 4.22 | GI50 [1]: 12.8 µM; TGI [1]: > 100 µM; TGI (K562): 9.56 µM; CC50 (K562): 45.5 µM |

Reference: ChEMBL document CHEMBL1177875, “Antitumor activity of (-)-alpha-bisabolol-based thiosemicarbazones against human tumor cell lines” (2010)
